Experiments:
[1] = Ratio of heart to lungs uptake after 60 min was determined in female Fischer rats after [125I]-labeled compound complexed with bovine serum albumin was injected intravenously; format: functional
Summary of the method: (§1)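 Female Fischer 344 rats (food and water ad libitum) given the 125I-labelled fatty acid in 6% bovine albumin with 10% final ethanol, filtered, 0.5 mL into a lateral tail vein under ether anaesthesia. Four rats per time point. Tissue activity expressed as % injected dose/g against assayed injectate standards. Mean heart/tissue ratios were calculated from mean %ID/g values.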

[2] = Ratio of heart to lungs uptake after 120 min was determined in female Fischer rats after [125I]-labeled compound complexed with bovine serum albumin was injected intravenously; format: functional; summary of the method: as §1
Rattus norvegicus [3] = experiment: Heart uptake after 5 min was determined in female Fischer rats after [125I]-labeled compound complexed with bovine serum albumin was injected intravenously; format: functional
Summary of the method: (§2)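 Female Fischer 344 rats (fed ad libitum) under ether anaesthesia received the ¹²⁵I fatty acid in a lateral tail vein. Dose was ~3.8–4.8 μCi per rat (sp act ~125–240 mCi/mmol), given in 0.5 mL 6% bovine albumin (final ethanol 10%) after filtration. Four rats per time point were used. Tissue radioactivity is % injected dose/g, mean with range, calculated against standards of the injected solution.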

Rattus norvegicus [4] = experiment: Heart uptake after 60 min was determined in female Fischer rats after [125I]-labeled compound complexed with bovine serum albumin was injected intravenously; format: functional; summary of the method: as §2
[5] = Ratio of heart to lungs uptake after 30 min was determined in female Fischer rats after [125I]-labeled compound complexed with bovine serum albumin was injected intravenously; format: functional; summary of the method: as §1
[6] = Ratio of heart to liver uptake after 240 min was determined in female Fischer rats after [125I]-labeled compound complexed with bovine serum albumin was injected intravenously; format: functional; summary of the method: as §1
[7] = Ratio of heart to lungs uptake after 5 min was determined in female Fischer rats after [125I]-labeled compound complexed with bovine serum albumin was injected intravenously; format: functional; summary of the method: as §1
[8] = Ratio of heart to blood uptake after 60 min was determined in female Fischer rats after [125I]-labeled compound complexed with bovine serum albumin was injected intravenously; format: functional; summary of the method: as §1
[9] = Ratio of heart to liver uptake after 30 min was determined in female Fischer rats after [125I]-labeled compound complexed with bovine serum albumin was injected intravenously; format: functional; summary of the method: as §1
[10] = Ratio of heart to liver uptake after 60 min was determined in female Fischer rats after [125I]-labeled compound complexed with bovine serum albumin was injected intravenously; format: functional; summary of the method: as §1
[11] = Ratio of heart to blood uptake after 240 min was determined in female Fischer rats after [125I]-labeled compound complexed with bovine serum albumin was injected intravenously; format: functional; summary of the method: as §1
[12] = Ratio of heart to kidneys uptake after 120 min was determined in female Fischer rats after [125I]-labeled compound complexed with bovine serum albumin was injected intravenously; format: functional, Heart/Kidney; summary of the method: as §1
[13] = Ratio of heart to lungs uptake after 240 min was determined in female Fischer rats after [125I]-labeled compound complexed with bovine serum albumin was injected intravenously; format: functional; summary of the method: as §1
Rattus norvegicus [14] = experiment: Heart uptake after 240 min was determined in female Fischer rats after [125I]-labeled compound complexed with bovine serum albumin was injected intravenously; format: functional; summary of the method: as §2
[15] = Ratio of heart to liver uptake after 120 min was determined in female Fischer rats after [125I]-labeled compound complexed with bovine serum albumin was injected intravenously; format: functional; summary of the method: as §1
[16] = Ratio of heart to kidneys uptake after 60 min was determined in female Fischer rats after [125I]-labeled compound complexed with bovine serum albumin was injected intravenously; format: functional, Heart/Kidney; summary of the method: as §1
[17] = Ratio of heart to kidneys uptake after 30 min was determined in female Fischer rats after [125I]-labeled compound complexed with bovine serum albumin was injected intravenously; format: functional, Heart/Kidney; summary of the method: as §1
[18] = Ratio of heart to kidneys uptake after 240 min was determined in female Fischer rats after [125I]-labeled compound complexed with bovine serum albumin was injected intravenously; format: functional, Heart/Kidney; summary of the method: as §1
Rattus norvegicus [19] = experiment: Heart uptake after 120 min was determined in female Fischer rats after [125I]-labeled compound complexed with bovine serum albumin was injected intravenously; format: functional; summary of the method: as §2
[20] = Ratio of heart to blood uptake after 30 min was determined in female Fischer rats after [125I]-labeled compound complexed with bovine serum albumin was injected intravenously; format: functional; summary of the method: as §1
[21] = Ratio of heart to liver uptake after 5 min was determined in female Fischer rats after [125I]-labeled compound complexed with bovine serum albumin was injected intravenously; format: functional; summary of the method: as §1
[22] = Ratio of heart to kidneys uptake after 5 min was determined in female Fischer rats after [125I]-labeled compound complexed with bovine serum albumin was injected intravenously; format: functional, Heart/Kidney; summary of the method: as §1
[23] = Ratio of heart to blood uptake after 120 min was determined in female Fischer rats after [125I]-labeled compound complexed with bovine serum albumin was injected intravenously; format: functional; summary of the method: as §1
Rattus norvegicus [24] = experiment: Heart uptake after 30 min was determined in female Fischer rats after [125I]-labeled compound complexed with bovine serum albumin was injected intravenously; format: functional; summary of the method: as §2
[25] = Ratio of heart to blood uptake after 5 min was determined in female Fischer rats after [125I]-labeled compound complexed with bovine serum albumin was injected intravenously; format: functional; summary of the method: as §1
Rattus norvegicus [26] = experiment: Uptake in lungs after 4 hr was determined in female Fischer rats after [125I]-labeled compound complexed with bovine serum albumin was injected intravenously; format: functional
Summary of the method: (§3)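 Female Fischer 344 rats with free access to food and water. The 125I-labelled fatty acid (~3.8–4.8 μCi; sp act. ~125–240 mCi/mmol) was complexed with 6% bovine serum albumin (10% final ethanol), filtered, and 0.5 mL was injected via a lateral tail vein under ether anaesthesia. Four rats per time point. Values are mean % injected dose/g, calculated against injectate standards. Thyroid weight was taken as 7.5 mg/100 g body weight.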

Rattus norvegicus [27] = experiment: Blood uptake after 4 hr was determined in female Fischer rats after [125I]-labeled compound complexed with bovine serum albumin was injected intravenously; format: functional; summary of the method: as §2
Rattus norvegicus [28] = experiment: Uptake in lungs after 5 min was determined in female Fischer rats after [125I]-labeled compound complexed with bovine serum albumin was injected intravenously; format: functional; summary of the method: as §3
Rattus norvegicus [29] = experiment: Uptake in lungs after 30 min was determined in female Fischer rats after [125I]-labeled compound complexed with bovine serum albumin was injected intravenously; format: functional; summary of the method: as §3
Rattus norvegicus [30] = experiment: Liver uptake after 1d was determined in female Fischer rats after [125I]-labeled compound complexed with bovine serum albumin was injected intravenously; format: functional; summary of the method: as §2
Rattus norvegicus [31] = experiment: Liver uptake after 30 min was determined in female Fischer rats after [125I]-labeled compound complexed with bovine serum albumin was injected intravenously; format: functional; summary of the method: as §2
Rattus norvegicus [32] = experiment: Liver uptake after 5 min was determined in female Fischer rats after [125I]-labeled compound complexed with bovine serum albumin was injected intravenously; format: functional; summary of the method: as §2
Rattus norvegicus [33] = experiment: Liver uptake after 60 min was determined in female Fischer rats after [125I]-labeled compound complexed with bovine serum albumin was injected intravenously; format: functional; summary of the method: as §2
Rattus norvegicus [34] = experiment: Liver uptake after 4 hr was determined in female Fischer rats after [125I]-labeled compound complexed with bovine serum albumin was injected intravenously; format: functional; summary of the method: as §2
Rattus norvegicus [35] = experiment: Heart uptake after 4 hr was determined in female Fischer rats after [125I]-labeled compound complexed with bovine serum albumin was injected intravenously; format: functional; summary of the method: as §2
Rattus norvegicus [36] = experiment: Blood uptake after 30 min was determined in female Fischer rats after [125I]-labeled compound complexed with bovine serum albumin was injected intravenously; format: functional; summary of the method: as §2
Rattus norvegicus [37] = experiment: Thyroid uptake after 5 min was determined in female Fischer rats after [125I]-labeled compound complexed with bovine serum albumin was injected intravenously; format: functional; summary of the method: as §3
Rattus norvegicus [38] = experiment: Blood uptake after 1d was determined in female Fischer rats after [125I]-labeled compound complexed with bovine serum albumin was injected intravenously; format: functional; summary of the method: as §2
Rattus norvegicus [39] = experiment: Blood uptake after 5 min was determined in female Fischer rats after [125I]-labeled compound complexed with bovine serum albumin was injected intravenously; format: functional; summary of the method: as §2
Rattus norvegicus [40] = experiment: Blood uptake after 60 min was determined in female Fischer rats after [125I]-labeled compound complexed with bovine serum albumin was injected intravenously; format: functional; summary of the method: as §2
Rattus norvegicus [41] = experiment: Uptake in lungs after 60 min was determined in female Fischer rats after [125I]-labeled compound complexed with bovine serum albumin was injected intravenously; format: functional; summary of the method: as §3
Rattus norvegicus [42] = experiment: Heart uptake after 1d was determined in female Fischer rats after [125I]-labeled compound complexed with bovine serum albumin was injected intravenously; format: functional; summary of the method: as §2
Rattus norvegicus [43] = experiment: Uptake in lungs after 1 day was determined in female Fischer rats after [125I]-labeled compound complexed with bovine serum albumin was injected intravenously; format: functional; summary of the method: as §3
Rattus norvegicus [44] = experiment: Kidney uptake after 5 min was determined in female Fischer rats after [125I]-labeled compound complexed with bovine serum albumin was injected intravenously; format: functional; summary of the method: as §2

## O=C(O)CCCCC[Te]CCCCCCCCC/C=C/I
[1]
  Ratio: 2.9
[2]
  Ratio: 2.9
Rattus norvegicus [3]
  Injected dose/g: 3.47%
Rattus norvegicus [4]
  Injected dose/g: 2.96%
[5]
  Ratio: 2.9
[6]
  Ratio: 0.54
[7]
  Ratio: 2.7
[8]
  Ratio: 13
[9]
  Ratio: 0.49
[10]
  Ratio: 0.55
[11]
  Ratio: 8
[12]
  Ratio: 3.3
[13]
  Ratio: 2.8
Rattus norvegicus [14]
  Injected dose/g: 2.37%
[15]
  Ratio: 0.59
[16]
  Ratio: 3.1
[17]
  Ratio: 3.1
[18]
  Ratio: 3.1
Rattus norvegicus [19]
  Injected dose/g: 2.86%
[20]
  Ratio: 13
[21]
  Ratio: 0.56
[22]
  Ratio: 3.3
[23]
  Ratio: 12
Rattus norvegicus [24]
  Injected dose/g: 2.78%
[25]
  Ratio: 13

## O=C(O)CCCCCCCCCCC[Te]CCC/C=C/I
[1]
  Ratio: 1.6
[2]
  Ratio: 1.3
Rattus norvegicus [3]
  Injected dose/g: 1.46%
Rattus norvegicus [4]
  Injected dose/g: 1.81%
[5]
  Ratio: 1.7
[6]
  Ratio: 0.39
[7]
  Ratio: 1.6
[8]
  Ratio: 2.6
[9]
  Ratio: 0.29
[10]
  Ratio: 0.41
[11]
  Ratio: 1.2
[12]
  Ratio: 1.1
[13]
  Ratio: 1.1
Rattus norvegicus [14]
  Injected dose/g: 0.76%
[15]
  Ratio: 0.42
[16]
  Ratio: 1.6
[17]
  Ratio: 1.5
[18]
  Ratio: 1.9
Rattus norvegicus [19]
  Injected dose/g: 1.03%
[20]
  Ratio: 2.5
[21]
  Ratio: 0.17
[22]
  Ratio: 1.5
[23]
  Ratio: 1.5
Rattus norvegicus [24]
  Injected dose/g: 1.52%
[25]
  Ratio: 8

## O=C(O)CCC[Te]CCCCCCCCCCC/C=C/I
Rattus norvegicus [26]
  Injected dose/g: 0.92%
[1]
  Ratio: 3.7
[2]
  Ratio: 3.6
Rattus norvegicus [3]
  Injected dose/g: 3.99%
Rattus norvegicus [4]
  Injected dose/g: 4.33%
[5]
  Ratio: 3
[6]
  Ratio: 0.75
Rattus norvegicus [27]
  Injected dose/g: 0.19%
Rattus norvegicus [28]
  Injected dose/g: 1.47%
[7]
  Ratio: 2.7
[8]
  Ratio: 23
[9]
  Ratio: 0.84
[10]
  Ratio: 0.59
[11]
  Ratio: 18
Rattus norvegicus [29]
  Injected dose/g: 1.54%
[12]
  Ratio: 4
Rattus norvegicus [30]
  Injected dose/g: 3.64%
Rattus norvegicus [31]
  Injected dose/g: 5.53%
[13]
  Ratio: 3.9
[15]
  Ratio: 0.74
[16]
  Ratio: 3.7
Rattus norvegicus [32]
  Injected dose/g: 6.56%
Rattus norvegicus [33]
  Injected dose/g: 7.33%
Rattus norvegicus [34]
  Injected dose/g: 4.76%
[17]
  Ratio: 4.6
Rattus norvegicus [35]
  Injected dose/g: 3.57%
Rattus norvegicus [36]
  Injected dose/g: 0.16%
[18]
  Ratio: 4.3
Rattus norvegicus [37]
  Injected dose/g: 6.03%
[20]
  Ratio: 30
[21]
  Ratio: 0.6
Rattus norvegicus [38]
  Injected dose/g: 0.18%
[22]
  Ratio: 3.9
Rattus norvegicus [39]
  Injected dose/g: 0.11%
Rattus norvegicus [40]
  Injected dose/g: 0.19%
Rattus norvegicus [41]
  Injected dose/g: 1.16%
Rattus norvegicus [42]
  Injected dose/g: 3.96%
Rattus norvegicus [43]
  Injected dose/g: 0.71%
[23]
  Ratio: 20
Rattus norvegicus [24]
  Injected dose/g: 4.64%
[25]
  Ratio: 37
Rattus norvegicus [44]
  Injected dose/g: 1.02%

From ChEMBL document CHEMBL1122777, “Effect of tellurium position on the myocardial uptake of radioiodinated 18-iodotellura-17-octadecenoic acid analogues” (1984)
